According to PMC8453771 (Journal of Clinical Pharmacology, 2021):
Where two headings read alike, the source gives them in different places. Blank lines part the entries; values can stand above or below the compound they belong to.

Assays:
[1] = format: in vivo, human
Method in brief: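 Pooled noncompartmental data from 17 phase 1 studies in healthy subjects, fasted or light meal, no co-administered drugs; solution, suspension or tablet, 0.5–300 mg. Single dose: AUCinf; multiple dose: steady-state AUCtau (tau 24 h), day-1 Cmax.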

[2] = system: UGT1A9; experiment: UGT1A9 genotype analysis of ertugliflozin AUC pooled from phase 1 studies; format: in vivo, human; details: for Predicted mean (90% CI) ertugliflozin AUC: Wild type, fasted
Method in brief: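 AUC pooled from 20 phase 1 studies of fasted oral tablets in genotyped healthy subjects. Linear AUC-versus-dose model as for dose proportionality. Three UGT1A9 variants (*1b homozygous/heterozygous, -2152 heterozygous, *3 heterozygous) entered together as categorical covariates on slope, giving fold change versus wild type for all alleles.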

[3] = cited from earlier work
[4] = system: UGT1A9; details: in vitro; cited from earlier work
[5] = system: UGT2B7 and UGT2B4; details: in vitro; cited from earlier work
[6] = coadministration of rifampin; cited from earlier work
[7] = coadministration of mefenamic acid; PBPK modeling; cited from earlier work
[8] = primary metabolites in plasma; cited from earlier work
[9] = 5-mg tablet, fasted state, full model bootstrap

- predicted mean AUC [1, 9]: 437 ng·h/mL
- predicted mean Cmax [1, 9]: 88.7 ng/mL
- predicted mean AUC ([1]; 15-mg tablet, fasted state, full model bootstrap): 1380 ng·h/mL
- AUC higher versus the tablet form ([1]; administered as a solution): 16%
- Cmax lower versus the tablet form ([1]; administered as a solution): 18%
- AUC lower relative to fasting administration ([1]; administered with a light meal): 10%
- Cmax lower relative to fasting administration ([1]; administered with a light meal): 46%
- AUC intercept, Estimate (RSE, %) ([1]; base model): –26.5 (28.8) ng·h/mL
- AUC slope, Estimate (RSE, %) ([1]; base model, AUC as linear function of dose): 93.2 (1.50) ng·h/mL/mg
- Cmax slope, Estimate (RSE, %) ([1]; base model, Cmax as linear function of dose): 16.2 (2.20) ng/mL/mg
- relationship of AUC and Cmax to dose ([1]; dose range 0.5 to 300 mg, healthy subjects): dose‐proportional
- AUC intercept, Estimate (RSE, %) ([1]; full model): –33.7 (33.2) ng·h/mL
- Solution covariate: fold change in AUC slope vs tablet, Estimate (RSE, %) ([1]; full model): 1.16 (6.35)
- Solution covariate: fold change in Cmax slope vs tablet, Estimate (RSE, %) ([1]; full model): 0.821 (7.08)
- Suspension covariate: fold change in AUC slope vs tablet, Estimate (RSE, %) ([1]; full model): 1.04 (3.44)
- Suspension covariate: fold change in Cmax slope vs tablet, Estimate (RSE, %) ([1]; full model): 0.897 (4.77)
- effect of suspension formulation on AUC or Cmax relative to tablet ([1]; full model): did not have a significant effect
- AUC slope, Estimate (RSE, %) ([1]; full model, tablet, fasted): 94.1 (1.76) ng·h/mL/mg
- Cmax slope, Estimate (RSE, %) ([1]; full model, tablet, fasted): 17.7 (1.92) ng/mL/mg
- decrease in AUC compared with wild-type UGT1A9 ([2]; UGT1A9-2152 heterozygous and UGT1A9*1b heterozygous variants combined): 7.3%
- combined effect on AUC (fold vs wild type) ([2]; UGT1A9-2152 heterozygous and UGT1A9*1b heterozygous variants, 0.988 × 0.938): 0.927
- Predicted mean (90% CI) ertugliflozin AUC ([2]; 5 mg tablet): 436 ng·h/mL
- Predicted mean (90% CI) ertugliflozin AUC ([2]; 15 mg tablet): 1410 ng·h/mL
- AUC intercept, Estimate (RSE, %) ([2]; base model): –63.9 (16.3) ng·h/mL
- AUC slope, Estimate (RSE, %) ([2]; base model): 96.7 (1.89) ng·h/mL/mg
- AUC intercept, Estimate (RSE, %) ([2]; full model): –50.1 (22.8) ng·h/mL
- effect of UGT1A9-2152 heterozygous variant on AUC ([2]; full model, 95%CI included 1): did not have a significant effect
- AUC slope, Estimate (RSE, %) ([2]; full model, UGT1A9 wild-type subjects): 97.1 (3.25) ng·h/mL/mg
Compound: CCOc1ccc(Cc2cc([C@]34OC[C@](CO)(O3)[C@@H](O)[C@H](O)[C@H]4O)ccc2Cl)cc1 [ertugliflozin]
- clinical relevance of UGT1A9 genotype effect on ertugliflozin exposure ([2]; healthy subjects): did not have any clinically meaningful effects
- effect of high-fat meal on ertugliflozin AUC ([3]; 15-mg commercial tablet): no meaningful effect
- effect on ertugliflozin exposure of administration with food [3]: No clinically meaningful effect
- share of ertugliflozin biotransformation accounted for by glucuronidation [3]: ~90%
- administered dose recovered in urine and feces as unchanged ertugliflozin ([3]; mass-balance study in humans): ~35%
- median time to maximum plasma concentrations (Tmax) ([3]; multiple doses, fed): 2.0 h
- median time to maximum plasma concentrations (Tmax) ([3]; single doses, fasted): 1.0 h
- share of glucuronide metabolite formation catalyzed by UGT1A9 [4]: 81%
- share of ertugliflozin glucuronidation by UGT2B7 and UGT2B4 [5]: 19%
- reduction in ertugliflozin AUC [6]: ~39%
- increase in ertugliflozin AUC [7]: ~1.5 fold

Compound: CCOc1ccc(Cc2cc([C@]34OC[C@](CO)(O3)[C@@H](O)[C@H](O[C@@H]3O[C@H](C(=O)O)[C@@H](O)[C@H](O)[C@H]3O)[C@H]4O)ccc2Cl)cc1 [ertugliflozin‐3‐O‐β‐glucuronide]
- pharmacological activity of metabolite [8]: pharmacologically inactive

Compound: ertugliflozin‐2‐O‐β‐glucuronide
- pharmacological activity of metabolite [8]: pharmacologically inactive
